Reference: ChEMBL document CHEMBL3425408, “Design, synthesis, in vitro, and in vivo anticancer and antiangiogenic activity of novel 3-arylaminobenzofuran derivatives targeting the colchicine site on tubulin” (J Med Chem, 2015)
Activity calls are given as the source filed them. The calls are words filed in the database; no cut-off is given here.

Legend:
[1] = tested on: HUVEC; test: Cytotoxicity against human HUVEC cells after 72 hrs by MTT assay; format: cell-based
In short: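 HUVECs were isolated from umbilical cord veins, kept in M200 with low-serum growth supplement and used at passages 1–6. […] Mean ± SEM of three separate experiments.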

[2] = tested on: MDA-MB-231; test: Cytotoxicity against human MDA-MB-231 cells after 72 hrs by MTT assay; format: functional, cell-based; conditions: MDA-MB-231, 72 h
[3] = tested on: HeLa; test: Antiproliferative activity against human HeLa cells after 72 hrs by (3-(4,5-dimethylthiazol-2-yl)-2,5-diphenyltetrazolium bromide test; format: functional, cell-based
[4] = Antiproliferative activity against human RS4:11 cells after 72 hrs by (3-(4,5-dimethylthiazol-2-yl)-2,5-diphenyltetrazolium bromide test; format: functional, cell-based; conditions: RS4-11, 72 h
In short: (§1)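 Jurkat, RS4;11 and HL-60 cells grown in RPMI-1640; MCF-7, A549, HeLa and HT-29 cells grown in DMEM; both media with 10% FBS and penicillin/streptomycin. 8 × 10^3 cells per well were preincubated 18 h at 37 °C, 5% CO2, then exposed 72 h to a concentration range (DMSO ≤0.25%). Read-out was MTT; IC50 was taken against cells given the maximum DMSO. Mean ± SE of at least three experiments.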

[5] = tested on: HT-29; test: Antiproliferative activity against human HT-29 cells after 72 hrs by (3-(4,5-dimethylthiazol-2-yl)-2,5-diphenyltetrazolium bromide test; format: functional, cell-based; conditions: HT-29, 72 h
[6] = tested on: MCF7; test: Antiproliferative activity against human MCF7 cells after 72 hrs by (3-(4,5-dimethylthiazol-2-yl)-2,5-diphenyltetrazolium bromide test; format: functional, cell-based; conditions: MCF7, 72 h
[7] = tested on: Jurkat; test: Antiproliferative activity against human Jurkat cells after 72 hrs by (3-(4,5-dimethylthiazol-2-yl)-2,5-diphenyltetrazolium bromide test; format: functional, cell-based; in short: as §1
[8] = Antiproliferative activity against human HL60 cells after 72 hrs by (3-(4,5-dimethylthiazol-2-yl)-2,5-diphenyltetrazolium bromide test; format: functional, cell-based; conditions: HL-60, 72 h; in short: as §1
[9] = tested on: A549; test: Antiproliferative activity against human A549 cells after 72 hrs by (3-(4,5-dimethylthiazol-2-yl)-2,5-diphenyltetrazolium bromide test; format: functional, cell-based; conditions: A549, 72 h
[10] = target: Tubulin (Bos taurus, UniProt Q6B856+Q862L2+Q862F3); test: Inhibition of bovine brain tubulin assembly after 20 mins incubation by spectrophotometric analysis
In short: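 Bovine brain tubulin (10 μM) was preincubated with varying compound concentrations in glutamate buffer at 30 °C, then chilled to 0 °C. GTP was added to 0.4 mM final and the mixture warmed to 30 °C in cuvettes.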

[11] = tested on: Mus musculus; test: In vivo antitumor activity against mouse BNL 1ME A.7R.1 cells allografted in Balb/c mouse assessed as reduction in tumor growth at 5 mg/kg, ip up to 8 days relative to vehicle treated control; format: functional, organism-based; set-up: dose 5 mg/kg
In short: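 Male Balb/c mice, 8 weeks old, received 10^7 BNL 1ME A.7R.1 cells in 200 μL PBS subcutaneously in the dorsal region. Mice were randomised into groups of 5 and dosed ip daily from day 2. Vehicle was 0.9% NaCl with 5% PEG 400 and 0.5% Tween 80, at 7 μL/g. Tumours were measured daily by caliper for 7 days; V = AB²/2.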

SMILES	IC50 [1]	IC50 [2]	IC50 [3]	IC50 [4]	IC50 [5]	IC50 [6]	IC50 [7]	IC50 [8]	IC50 [9]	IC50 [10]	inhibition [11]
COC(=O)c1oc2c(O)c(OC)ccc2c1C(=O)c1cc(OC)c(OC)c(OC)c1	1 nM	1 nM	–	–	–	–	–	–	–	–	–
COC(=O)c1oc2ccc(OC)cc2c1Nc1cc(OC)c(OC)c(OC)c1	–	–	250 nM	39 nM	240 nM	7900 nM	210 nM	470 nM	1570 nM	7500 nM	–
CCOC(=O)c1oc2ccccc2c1Nc1cc(OC)c(OC)c(OC)c1	–	–	1330 nM	300 nM	1600 nM	6600 nM	180 nM	2500 nM	5470 nM	–	–
COC(=O)c1oc2c(OC)cccc2c1Nc1cc(OC)c(OC)c(OC)c1	–	–	130 nM	1 nM	290 nM	520 nM	30 nM	320 nM	1270 nM	7600 nM	–
CCOC(=O)c1oc2cccc(OC)c2c1Nc1cc(OC)c(OC)c(OC)c1	–	–	> 10000 nM	> 10000 nM	> 10000 nM	> 10000 nM	> 10000 nM	> 10000 nM	> 10000 nM	–	–
CCOc1cccc2c(Nc3cc(OC)c(OC)c(OC)c3)c(C(=O)OC)oc12	–	–	2530 nM	400 nM	3200 nM	> 10000 nM	3700 nM	4200 nM	8900 nM	–	–
COc1ccc(/C=C\c2cc(OC)c(OC)c(OC)c2)cc1O [COMBRETASTATIN A4]	–	–	–	0.8 nM	–	–	–	1 nM	–	–	–
CCOC(=O)c1oc2ccc(OC)cc2c1Nc1cc(OC)c(OC)c(OC)c1	–	–	1260 nM	190 nM	1400 nM	2900 nM	2300 nM	3400 nM	8900 nM	–	–
CCOC(=O)c1oc2c(OC)cccc2c1Nc1cc(OC)c(OC)c(OC)c1	–	–	270 nM	230 nM	110 nM	2100 nM	290 nM	590 nM	1100 nM	6400 nM	–
COC(=O)c1oc2cccc(OC)c2c1Nc1cc(OC)c(OC)c(OC)c1	–	–	> 10000 nM	> 10000 nM	> 10000 nM	> 10000 nM	> 10000 nM	> 10000 nM	> 10000 nM	–	–
COC(=O)c1oc2ccccc2c1Nc1cc(OC)c(OC)c(OC)c1	–	–	260 nM	430 nM	930 nM	7800 nM	4100 nM	4400 nM	5280 nM	–	–
COc1ccc(/C=C\c2cc(OC)c(OC)c(OC)c2)cc1OP(=O)(O)O	–	–	–	–	–	–	–	–	–	–	Active
CCOC(=O)c1oc2c(OCC)cccc2c1Nc1cc(OC)c(OC)c(OC)c1	–	–	3280 nM	3000 nM	5300 nM	> 10000 nM	9100 nM	5500 nM	7250 nM	–	–
